{
  "source": "paper PMC10073089",
  "about": "(European Journal of Medicinal Chemistry, 2023)",
  "key": {"[1]": {"assay": "Metabolic stability in mouse liver microsomes", "type": "in vitro ADME", "settings": "pH 7.4", "procedure,_shortened": "(§1)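 Microsomes at 0.33 mg/mL final in 0.1 M Tris pH 7.4 with 5 mM MgCl2, 0.01% DMSO and 0.005% BSA. Test compound at 1 μM final. Preincubated 10 min at 37 °C, then started with NADPH (1 mM final). Aliquots taken at 0, 7, 17, 30 and 60 min and quenched with cold methanol. After centrifugation, parent compound quantified by LC-MS/MS; half-life reported in min.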"}, "SKP2": {"test_system": "SKP2", "assay": "Western blot assay, SKP2 level in Vero-E6 cells", "type": "cell-based", "settings": "16 h"}, "[2]": {"assay": "Metabolic stability in human liver microsomes", "type": "in vitro ADME", "settings": "pH 7.4", "procedure,_shortened": "as §1"}, "BECN1": {"test_system": "BECN1", "assay": "Western blot assay, BECN1", "type": "cell-based", "settings": "Vero-E6 cells"}, "[3]": {"assay": "Pharmacokinetic study in ICR", "type": "in vivo, mice", "settings": "for conversion of prodrug to parent compound 21: mice plasma after single-dose administration; for improvement in plasma exposure (AUClast) compared to niclosamide: ICR (CD-1) mice, oral 30 mg/kg", "procedure,_shortened": "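Mice (N = 3 per group) fasted 12 h before dosing. Test compound given in DMSO/0.5% HMPC (5/95, v/v), 30 mg/kg orally or 2.5 mg/kg intravenously. Femoral-vein blood taken at 0.25, 0.5, 1, 2, 4, 8 and 24 h. […] analysed by LC-MS/MS for prodrug and parent. Mole correction applied for prodrug dosing; AUClast derived.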"}, "Sub-acute toxicity study": {"assay": "Sub-acute toxicity study", "type": "in vivo, ICR mice", "procedure,_shortened": "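Male mice of 18–20 g in four groups of ten: one control group and three oral groups at 50, 100 and 200 mg/kg, dosed once daily for ten days. Body weight, food intake and behaviour checked daily. Animals fasted before dissection. Heart, liver, spleen, lung, kidney and administration site collected for organ weight and histology.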"}},
  "data": [
    {"compound": "O=C(Nc1ccc([N+](=O)[O-])cc1Cl)c1cc(Cl)ccc1O", "note": "[NIC, niclosamide, reference compound]", "values": [
      {"measurement": "half-life at 1 µM", "setting": "[1]", "result": 5.86, "unit": "min"},
      {"measurement": "level of SKP2", "setting": "SKP2", "result": "reduced"},
      {"measurement": "half-life at 1 µM", "setting": "[2]", "result": 13.3, "unit": "min"},
      {"measurement": "levels of BECN1", "setting": "BECN1; 10 μM, vs control group", "result": "higher than the control group"}
    ]},
    {"compound": "CC(=O)Oc1cc(F)c(Cl)cc1C(=O)Nc1ccc(OC(F)(F)F)cc1", "note": "[Compound 25, 4-Chloro-5-fluoro-2-((4-(trifluoromethoxy)phenyl)carbamoyl)phenyl acetate]", "values": [
      {"measurement": "conversion of prodrug to parent compound 21", "setting": "[3]", "result": "rapidly hydrolyze to compound 21"}
    ]},
    {"compound": "CC(C)C(=O)Oc1cc(F)c(Cl)cc1C(=O)Nc1ccc(OC(F)(F)F)cc1", "note": "[Compound 24, 4-Chloro-5-fluoro-2-((4-(trifluoromethoxy)phenyl)carbamoyl)phenyl isobutyrate]", "values": [
      {"measurement": "conversion of prodrug to parent compound 21", "setting": "[3]", "result": "rapidly hydrolyze to compound 21"}
    ]},
    {"compound": "C[C@H](N)C(=O)Oc1cc(F)c(Cl)cc1C(=O)Nc1ccc(OC(F)(F)F)cc1.Cl", "note": "[Compound 26, 4-Chloro-5-fluoro-2-((4-(trifluoromethoxy)phenyl)carbamoyl)phenyll-alaninate monohydrochloride]", "values": [
      {"measurement": "conversion of prodrug to parent compound 21", "setting": "[3]", "result": "barely transforms to parent compound 21"}
    ]},
    {"compound": "O=C(Nc1ccc(C(F)(F)F)cc1)c1cc(Cl)c(F)cc1O", "note": "[Compound 19, 5-Chloro-4-fluoro-2-hydroxy-N-(4-(trifluoromethyl)phenyl)benzamide]", "values": [
      {"measurement": "improvement in plasma exposure (AUClast) compared to niclosamide", "setting": "[3]", "result": 3.19, "unit": "fold"}
    ]},
    {"compound": "O=C(Nc1ccc(OC(F)(F)F)cc1)c1cc(Cl)c(F)cc1O", "note": "[Compound 21, 5-Chloro-4-fluoro-2-hydroxy-N-(4-(trifluoromethoxy)phenyl)benzamide]", "values": [
      {"measurement": "half-life at 1 µM", "setting": "[1]", "result": 22.6, "unit": "min"},
      {"measurement": "level of SKP2", "setting": "SKP2", "result": "reduced"},
      {"measurement": "half-life at 1 µM", "setting": "[2]", "result": 120, "unit": "min"},
      {"measurement": "tolerability", "setting": "Sub-acute toxicity study; ICR mice, oral dosage up to 200 mg/kg, ten days", "result": "well tolerated"},
      {"measurement": "changes in body weight, organ weight, or tissue histology", "setting": "Sub-acute toxicity study; male ICR mice, 50, 100, 200 mg/kg once a day for ten days", "result": "No significant changes"},
      {"measurement": "mortality", "setting": "Sub-acute toxicity study; male ICR mice, 50, 100, 200 mg/kg once a day, 10 days observation", "result": "No mortality"},
      {"measurement": "levels of BECN1", "setting": "BECN1; 3 μM and 1 μM", "result": "slightly increased"},
      {"measurement": "levels of BECN1", "setting": "BECN1; 10 μM, vs control group", "result": "higher than the control group"},
      {"measurement": "improvement in plasma exposure (AUClast) compared to niclosamide", "setting": "[3]", "result": 10.84, "unit": "fold"}
    ]}
  ]
}
